Laboratory results published in ChEMBL document CHEMBL4325827, “Bifidenone: Structure-Activity Relationship and Advanced Preclinical Candidate” (J Med Chem, 2018).

How the values were obtained:
[1] = Time at which plasma concentration stays above NCI-H460 IC50 in Crl:NU(NCr)-Foxn1 nu mouse xenografted with human NCI-H460 cells at 40 mg/kg, ip injected via vehicle consisting 40.5% propylene glycol, 2.7% tween-20, 31.5% PEG400, 15.3% ethanol and 10% water by LC-MS analysis; assay type: ADME, organism-based; details: in vivo
[2] = Ratio of plasma concentration in Crl:NU(NCr)-Foxn1 nu mouse at 75 to 100 mg/kg, ip injected via vehicle consisting 40.5% propylene glycol, 2.7% tween-20, 31.5% PEG400, 15.3% ethanol and 10% water measured at 6 hrs post injection to IC50 for human NCI-H460 cells; assay type: ADME, organism-based; details: in vivo
[3] = Plasma concentration in Crl:NU(NCr)-Foxn1 nu mouse at 40 mg/kg, ip injected via vehicle consisting 40% propylene glycol, 20% tween-20, 20% PEG400, 20% ethanol […] by LC-MS analysis; assay type: ADME, organism-based; details: in vivo
Method in brief: (§1)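 Male Nu/Nu mice, some bearing NCI-H460 or LOX-IMVI xenografts, given a single ip dose at 3 mL/kg. Organic vehicle components were dissolved first, with the aqueous part added gradually. Mice were euthanized at 1 h or 3 h. Cardiac blood was taken into NaEDTA/NaF plasma separator tubes. Quantification used loratadine internal standard against a spiked blank-plasma curve. Tumours were run as duplicate ~200 mg samples homogenized in 3% SDS and extracted twice with ethyl acetate, assuming 1 g tissue = 1 mL.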

M14 = assay: Antiproliferative activity against human M14 cells after 72 hrs by CellTiter 96 aqueous nonradioactive cell proliferation assay; assay type: functional, cell-based; details: M14, 72 h
Method in brief: (§2)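 Antiproliferation in cultured tumour cells, at least 3 replicate wells per concentration per experiment. NCI-H460 came from ATCC. M14, NCI/ADR-RES, OVCAR-4, HCT-15, ACHN and SF-295 came from the National Cancer Institute. IC50 reported from single experiments where no SD is given.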

[4] = Plasma concentration in Crl:NU(NCr)-Foxn1 nu mouse at 40 mg/kg, ip injected via vehicle consisting 25% propylene glycol, 20% tween-20, 20% PEG400, 20% ethanol by LC-MS analysis; assay type: ADME, organism-based; details: in vivo; method in brief: as §1
[5] = Plasma concentration in Crl:NU(NCr)-Foxn1 nu mouse at 40 mg/kg, ip injected via vehicle consisting 45% propylene glycol, <3 % tween-20, 20% PEG400, 20% ethanol by LC-MS analysis; assay type: ADME, organism-based; details: in vivo; method in brief: as §1
[6] = Ratio of plasma concentration in Crl:NU(NCr)-Foxn1 nu mouse at 40 mg/kg, ip injected via vehicle consisting 40.5% propylene glycol, 2.7% tween-20, 31.5% PEG400, 15.3% ethanol and 10% water measured at 1 hr post injection to IC50 for human NCI-H460 cells; assay type: ADME, organism-based; details: in vivo
[7] = Time at which plasma concentration stays above NCI-H460 IC50 in Crl:NU(NCr)-Foxn1 nu mouse xenografted with human NCI-H460 cells at 40 mg/kg, ip injected via vehicle consisting 40% propylene glycol, 20% tween-20, 20% PEG400, and 20% ethanol by LC-MS analysis; assay type: ADME, organism-based; details: in vivo
[8] = Ratio of plasma concentration in Crl:NU(NCr)-Foxn1 nu mouse at 40 mg/kg, ip injected via vehicle consisting 40.5% propylene glycol, 2.7% tween-20, 31.5% PEG400, 15.3% ethanol and 10% water measured at 30 mins post injection to IC50 for human NCI-H460 cells; assay type: ADME, organism-based; details: in vivo, 0.5 h
[9] = Drug uptake in tumor of human NCI-H460 cells xenografted in Crl:NU(NCr)-Foxn1 nu mouse at 40 mg/kg, ip measured at 3 hrs post injection by LC-MS analysis; assay type: ADME, organism-based, Neoplasm; details: in vivo; method in brief: as §1
NCI-H460 = assay: Antiproliferative activity against human NCI-H460 cells after 72 hrs by CellTiter 96 aqueous nonradioactive cell proliferation assay; assay type: functional, cell-based; details: NCI-H460, 72 h; method in brief: as §2
OVCAR-4 = assay: Antiproliferative activity against taxane-resistant human OVCAR4 cells after 72 hrs by CellTiter 96 aqueous nonradioactive cell proliferation assay; assay type: functional, cell-based; details: OVCAR-4, 72 h; method in brief: as §2
SF-295 = assay: Antiproliferative activity against taxane-resistant human SF295 cells after 72 hrs by CellTiter 96 aqueous nonradioactive cell proliferation assay; assay type: functional, cell-based; details: SF-295, 72 h; method in brief: as §2
EKVX = assay: Antiproliferative activity against taxane-resistant human EKVX cells after 72 hrs by CellTiter 96 aqueous nonradioactive cell proliferation assay; assay type: functional, cell-based
UO-31 = assay: Antiproliferative activity against taxane-resistant human UO31 cells after 72 hrs by CellTiter 96 aqueous nonradioactive cell proliferation assay; assay type: functional, cell-based; details: UO-31, 72 h
HCT-15 = assay: Antiproliferative activity against taxane-resistant human HCT15 cells after 72 hrs by CellTiter 96 aqueous nonradioactive cell proliferation assay; assay type: functional, cell-based; details: HCT-15, 72 h; method in brief: as §2
NCI/ADR-RES = assay: Antiproliferative activity against taxane-resistant human NCI/ADR-RES cells after 72 hrs by CellTiter 96 aqueous nonradioactive cell proliferation assay; assay type: functional, cell-based; method in brief: as §2
ACHN = assay: Antiproliferative activity against taxane-resistant human ACHN cells after 72 hrs by CellTiter 96 aqueous nonradioactive cell proliferation assay; assay type: functional, cell-based; method in brief: as §2
[10] = Drug uptake in tumor of human LOXIMVI cells xenografted in Crl:NU(NCr)-Foxn1 nu mouse at 40 mg/kg, ip measured at 3 hrs post injection by LC-MS analysis; assay type: ADME, organism-based, Neoplasm; details: in vivo; method in brief: as §1

IC50 (NCI-H460) [nM]	Compound	IC50 (M14) [nM]	further results
66	C=CC[C@H]1C[C@]2([C@@H](C)Cc3ccc(OC)c(C(N)=O)c3)OCOC2=CC1=O	12	
71	C=CC[C@H]1C[C@]2([C@@H](C)Cc3cc(NC(C)=O)c(OC)cc3F)OCOC2=CC1=O	52	
150	C=CC[C@H]1C[C@]2([C@@H](C)Cc3cc(C#N)c(OC)cc3F)OCOC2=CC1=O	37	
3300	C=CC[C@H]1C[C@]2([C@H](C)Cc3ccc(OC)c(F)c3F)OCOC2=CC1=O	3800	
1100	C=CC[C@H]1C[C@]2([C@@H](C)Cc3ccc(OC)c(C(=O)NC)c3)OCOC2=CC1=O	1400	
> 4000	C=CC[C@@H]1C[C@]2([C@H](C)Cc3ccc(OC)c(OC)c3)OCOC2=CC1=O	> 4000	
94	C=CC[C@H]1C[C@]2([C@@H](C)Cc3ccc(OC)cc3F)OCOC2=CC1=O	14	Drug uptake [10]: Active
> 20000	C=CC[C@H]1C[C@]2([C@@H](C)Cc3ccc(OC)c(N4CCOCC4)c3)OCOC2=CC1=O	> 20000	
160	C=CC[C@H]1C[C@]2([C@@H](C)Cc3cc(N)c(OC)cc3F)OCOC2=CC1=O	29	
330	C=CC[C@H]1C[C@]2(C(C)Cc3cc(C(N)=O)c(OC)cc3F)OCOC2=CC1=O (stereo partly drawn)	4	
33	C=CC[C@H]1C[C@]2([C@@H](C)Cc3cc(O)c(OC)cc3F)OCOC2=CC1=O	9	
9700	C=CC[C@H]1C[C@]2([C@@H](C)Cc3ccccc3)OCOC2=CC1=O	5100	
310	C=CC[C@H]1C[C@]2([C@@H](C)Cc3ccc(OC)c(NC(C)=O)c3)OCOC2=CC1=O	85	
> 20000	C=CC[C@H]1C[C@]2([C@@H](C)Cc3cnc(OC)c(OC)c3)OCOC2=CC1=O	> 20000	
10600	C=CC[C@H]1C[C@]2([C@@H](C)Cc3cccc(OC)c3)OCOC2=CC1=O	8800	
> 20000	C=CC[C@H]1C[C@]2([C@@H](C)Cc3ccc(O)cc3)OCOC2=CC1=O	> 20000	

More lines, now with the values behind:

Compound	IC50 (NCI-H460) [nM]	IC50 (M14) [nM]	further results
C=CC[C@H]1C[C@]2([C@@H](C)Cc3ccc(OC)c(OC)c3)OCOC2=CC1=O		110	Time [1]: 3 h; Ratio [2]: > 4; Drug uptake [3]: Active; Drug uptake [4]: Not Active; Drug uptake [5]: Active; Ratio [6]: > 3; Time [7]: 1 h; Ratio [8]: > 6
C=CC[C@H]1C[C@]2([C@@H](C)Cc3cc(F)c(OC)cc3F)OCOC2=CC1=O	59	30	Drug uptake [9]: Active
C=CC[C@@H]1C[C@]2([C@@H](C)Cc3ccc(OC)c(OC)c3)OCOC2=CC1=O	> 4000	> 4000	
C=CC[C@H]1C[C@]2([C@H](C)Cc3ccc(OC)cc3)OCOC2=CC1=O	120	81	
C=CC[C@H]1C[C@]2([C@@H](C)Cc3ccc(OC)cc3)OCOC2=CC1=O	90	20	
C=CC[C@H]1C[C@]2(C(C)Cc3ccc(OCC)cc3)OCOC2=CC1=O (stereo partly drawn)	280	650	
CC(=O)O[C@H]1C(=O)[C@@]2(C)[C@H]([C@H](OC(=O)c3ccccc3)[C@]3(O)C[C@H](OC(=O)[C@H](O)[C@@H](NC(=O)c4ccccc4)c4ccccc4)C(C)=C1C3(C)C)[C@]1(OC(C)=O)CO[C@@H]1C[C@@H]2O [PACLITAXEL]			IC50 (OVCAR-4): > 600 nM; IC50 (SF-295): 56 nM; IC50 (EKVX): 150 nM; IC50 (UO-31): 240 nM; IC50 (HCT-15): 190 nM; IC50 (NCI/ADR-RES): > 9000 nM; IC50 (ACHN): 80 nM
C=CC[C@H]1C[C@]2([C@@H](C)Cc3cc(OC)c(OC)cc3F)OCOC2=CC1=O	120	14	
C=CC[C@H]1C[C@]2(C(C)Cc3ccc(OC)c(OC(C)=O)c3)OCOC2=CC1=O (stereo partly drawn)	110	16	
C=CC[C@H]1C[C@]2(C(C)Cc3ccc(OC)c(N)c3)OCOC2=CC1=O (stereo partly drawn)	180	49	
C=CC[C@H]1C[C@]2([C@@H](C)Cc3ccc(OC)c(C#N)c3)OCOC2=CC1=O	340	180	
C=CC[C@H]1C[C@]2(CCc3ccc(OC)c(OC)c3)OCOC2=CC1=O	3200	2000	
C=CC[C@H]1C[C@]2(C(CC)Cc3ccc(OC)c(OC)c3)OCOC2=CC1=O (mixture of isomers)	11000	2600	
C=CC[C@H]1C[C@]2([C@@H](C)Cc3cnc(OC)cc3F)OCOC2=CC1=O	> 20000	8000	
C=CC[C@H]1C[C@]2(C(C)Cc3ccc(F)cc3)OCOC2=CC1=O (stereo partly drawn)	> 20000	> 20000	
C=CC[C@H]1C[C@]2([C@@H](C)Cc3ccc(OC)c(Cl)c3)OCOC2=CC1=O	640	240	
C=CC[C@H]1C[C@]2([C@H](C)Cc3ccc(OC)c(OC)c3)OCOC2=CC1=O	320	300	
C=CC[C@H]1C[C@]2([C@H](C)Cc3cc(F)c(OC)cc3F)OCOC2=CC1=O	35	10	
C=CC[C@H]1C[C@]2([C@@H](C)Cc3ccc(OC(C)=O)cc3)OCOC2=CC1=O	> 20000	> 20000	
C=CC[C@H]1C[C@]2([C@@H](C)Cc3ccc(OC)c(O)c3)OCOC2=CC1=O	80	8	
C=CC[C@H]1C[C@]2([C@@H](C)Cc3ccc(OC)nc3)OCOC2=CC1=O	330	180	
C=CC[C@H]1C[C@]2([C@H](C)Cc3c(F)cc(OC)cc3F)OCOC2=CC1=O	2500	320	
C=CC[C@H]1C[C@]2([C@@H](C)Cc3ccc(OC)c(F)c3)OCOC2=CC1=O	90	8	
C=CC[C@H]1C[C@]2([C@@H](C)Cc3ccc(OC)c(C)c3)OCOC2=CC1=O	630	410	
C=CC[C@H]1C[C@]2([C@@H](C)Cc3ccc(OC(F)(F)F)cc3)OCOC2=CC1=O	3800	> 20000	
C=CC[C@H]1C[C@]2([C@@H](C)Cc3cc(C)c(OC)cc3F)OCOC2=CC1=O	650	230	
